Results taken from PMC5837702 (Toxicological Sciences, 2017).
Several values for one entry are separate records, joined by “and”; a condition that tells them apart may be missing. Equal values may be shown once. Entries after “also recorded” stand apart in the source; their conditions may differ.

What was measured:
[1] = test system: Salmonella Typhimurium TA98; assay: Bacterial reverse mutation test; format: cell-based; details: for Induction of revertant colonies compared with vehicle control: absence of metabolic activation; for Induction of revertants: presence of S9
[2] = test system: Balb/c 3T3 clone A31-1-1 cells; assay: BALB/c 3T3 cell transformation assay; format: cell-based; details: for Induction of foci / cell transformation: concentrations of up to 50 µM
[3] = test system: mouse fibroblast C3H/M2 cells; details: ref Pfau etal., 1999, cited from earlier work; for Malignant transformation: in the presence of rat-liver S9; for Cell transformation: without metabolic activation
[4] = test system: complex human gut microbiota; assay: MelQx transformation by complex human colon microbiota; format: in vitro ADME; details: absence of glycerol, 100 μM MelQx, 37 °C, 72 h
Outline: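 Faecal microbiota from a healthy person were immobilised in gellan-xanthan gel beads under strict anaerobiosis and inoculated (30% v/v) into a proximal-colon reactor (37 °C, pH 5.7). It was linked to a distal-colon reactor (37 °C, pH 6.8). PC and DC effluents seeded triplicate mYCFA batch fermentations. Supernatants were alkalinised with Na2CO3, extracted thrice with ethyl acetate, concentrated and analysed by LC-ESI-MS2.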

[5] = test system: human colon epithelial cells (HCEC); assay: Cytotoxicity, CellTiter-Glo luminescent cell viability assay; format: cell-based; details: for LOAEL / NOAEL / BMD5 / BMD10 / BMDU5 / BMDL10 / BMDL5 / BMDU10 / IC50: 24 h; for BMD5: 5% benchmark dose; for BMD10: 10% benchmark dose; for BMDU5: highest benchmark dose upper bound, Hill models; for BMDU5 / BMDL5: 5% response; for BMDL10: lower bound; for BMDL10 / BMDU10: 10% response; for BMDL5: lowest benchmark dose lower bound, exponential models; for BMDU10: upper bound; for IC10 (95% CI): mean of 3 experiments; for IC50: Homo sapiens, read-out: IC50 (95% CI)
bacteria [6] = details: cited from earlier work; for Mutagenic activity: 1 µg/plate, similar experimental conditions, ref Vanhaecke etal., 2008b
L. reuteri ATCC 55730 = assay: Microbial MelQx transformation in mYCFA with glycerol; format: in vitro ADME, Lactobacillus reuteri; details: 100 µM MelQx, anaerobic, 37 °C, 3 days
L. rossiae DSM 15184 = assay: as above; format: in vitro ADME, Lactobacillus rossiae; details: 100 µM MelQx, anaerobic, 37 °C, 3 days
[7] = Stability of MelQx-M1 under Ames assay conditions; format: in vitro ADME; details: 10% rat liver S9, 1 µM, 30 min, 37 °C
[8] = test system: human colon epithelial cells from a different origin; details: in presence of sulfotransferases; ref Herbst etal. (2006); cited from earlier work
rat intestinal tissues = details: ref Nicken etal., 2015; cited from earlier work
BALB/c 3T3 cells = details: non-cytotoxic concentrations; ref Nicken etal., 2015; cited from earlier work
bacteria [9] = assay: Ames test; format: cell-based; details: 1 µg/plate, expectation of the authors
[10] = −S9, dose 5 µg/plate, positive control
[11] = +S9, dose 0.08 µM (0.01 µg/plate)
[12] = +S9, dose 0.2 µM (0.23 µM in text; 0.03 µg/plate MelQx, 0.04 MelQx-M1)
[13] = +S9, dose 0.8 µM (0.11 µg/plate MelQx, 0.13 MelQx-M1)
[14] = +S9, dose 2.3 µM (0.32 µg/plate MelQx, 0.40 MelQx-M1)
[15] = +S9, dose 7.7 µM (1.1 µg/plate MelQx, 1.3 MelQx-M1)
[16] = −S9, dose 0.08 µM (0.01 µg/plate)
[17] = −S9, dose 0.2 µM (0.03 µg/plate MelQx, 0.04 MelQx-M1)
[18] = −S9, dose 0.8 µM (0.11 µg/plate MelQx, 0.13 MelQx-M1)
[19] = −S9, dose 2.3 µM (0.32 µg/plate MelQx, 0.40 MelQx-M1)
[20] = −S9, dose 7.7 µM (1.1 µg/plate MelQx, 1.3 MelQx-M1)
[21] = 0.1 µM, 72 h exposure, n = 9–10
[22] = 0.5 µM, 72 h exposure, n = 9–10

Molecule `O=[N+]([O-])c1ccc2c(c1)Cc1ccccc1-2` [2-nitrofluorene, 2-Nitrofluorene] has a Mutagenic activity [1, 10] of 616 ± 18 revertants/plate.
For `Cc1ccc2cc3c(ccc4ccccc43)c3c2c1CC3` [3-methylcholanthrene], the “Number of foci per plate” value ([2]; 15 µM, positive control) was “Medium (control), 0.1% DMSO, 15 µM 3-methylcholanthrene (MCA, positive control) induced 0.2 ± 0.4, 0 ± 0, and 14.1 ± 4.5 foci per plate, respectively. NT, not tested in this study. Data are displayed as mean ± SD (n = 9–10)”.
For `Nc1ccc([N+](=O)[O-])cc1N` [4-NPD, 4-nitro-o-phenylenediamine], the Mutagenic activity [1, 10] was 695 ± 5 revertants/plate.
In the case of `Cn1c(N)nc2c3cccnc3ccc21` [IQ, 2-amino-3-methylimidazo[4,5-f]quinoline], the Malignant transformation [3] is listed as “all induced malignant transformation” and the Cell transformation [3] is listed as “none of the HCAs induced cell transformation”.
`Cc1cnc2ccc3c(nc(N)n3C)c2n1` [MelQx, 2-Amino-3,8-dimethylimidazo[4,5-f]quinoxaline] showed a Mutagenic activity [1, 11] of 352 ± 4 revertants/plate, a Mutagenic activity [1, 12] of 980 ± 20 revertants/plate and a Mutagenic activity [1, 13] of 1264 ± 38 revertants/plate. The Mutagenic activity [1, 14] was 1449 ± 132 revertants/plate, the Mutagenic activity [1, 15] was greater than 1500 revertants/plate and the Mutagenic activity ([1]; +S9, dose 23–769 µM (3.2–107 µg/plate)) was greater than 1500 revertants/plate. For the same molecule, the “Induction of revertant colonies compared with vehicle control” value [1] was “did not induce a significantly higher number of revertant colonies”, the Induction of revertants [1] was “induced a significant and concentration-dependent increase of the number of revertants” and the Mutagenic activity [1, 16] was 23 ± 1 revertants/plate. It also gave a Mutagenic activity [1, 17] of 21 ± 2 revertants/plate, a Mutagenic activity [1, 18] of 20 ± 1 revertants/plate and a Mutagenic activity [1, 19] of 21 ± 1 revertants/plate. For the same molecule, the Mutagenic activity [1, 20] was 20 ± 1 revertants/plate, the Mutagenic activity ([1]; −S9, dose 23–769 µM (3.2–107 µg/plate)) was 21–22 revertants/plate and the “Transformation of MelQx to MelQx-M1” value [4] was “no transformation”. For the same molecule, the “Number of foci per plate” value [2, 21] was 0.1 ± 0.3, the “Number of foci per plate” value [2, 22] was 0.5 ± 0.7 and the “Number of foci per plate” value ([2]; 5 µM, 72 h exposure, n = 9–10) was 0.1 ± 0.3. For the same molecule, the “Number of foci per plate” value ([2]; 10 µM, 72 h exposure, n = 9–10) was 0.6 ± 0.7, the “Number of foci per plate” value ([2]; 50 µM, 72 h exposure, n = 9–10) was 0.6 ± 1.2 and the “Induction of foci / cell transformation” value [2] was “neither MelQx nor MelQx-M1 induced a significant amount of foci; also recorded: no detectable cell transformation”. For the same molecule, the LOAEL [5] was 50 µM, the NOAEL [5] was 10 µM and the BMD5 [5] was 26.5 µM. For the same molecule, the BMD10 [5] was 55.2 µM, the BMDU5 [5] was 55.8 µM and the BMDL10 [5] was 8.8 µM. For the same molecule, the BMDL5 [5] was 4.1 µM, the BMDU10 [5] was 87.6 µM and the “Concentrations that reduced cell viability” value ([5]; 24 h exposure) was no less than 50 µM. The “IC10 (95% CI)” value ([5]; 24 h exposure) was 52 (31–87) µM, the IC50 [5] was 272 µM and the “Mutagenicity relative to PhIP” value (bacteria [6]; Ames test, ref Pfau etal., 1999) was “about 10 times”. For the same molecule, the Malignant transformation [3] was “all induced malignant transformation”, the Cell transformation [3] was “none of the HCAs induced cell transformation” and the “Transformation efficiency on the basis of peak area (LC-ESI-MS2)” value (L. reuteri ATCC 55730) was 87% ± 0.9%. The “Transformation efficiency on the basis of peak area (LC-ESI-MS2)” value (L. rossiae DSM 15184) was 72% ± 1.5%.
For `Cc1cnc2ccc3c(c2n1)N1CCC(O)N=C1N3C` (stereo not drawn) [MelQx-M1, 9-hydroxyl-2,7-dimethyl-7,9,10,11-tetrahydropyrimido[2′,1′:2,3]imidazo[4,5-f]quinoxaline], the Mutagenic activity [1, 11] was 44 ± 1 revertants/plate, the Mutagenic activity [1, 12] was 66 ± 5 revertants/plate and the Mutagenic activity [1, 13] was 182 ± 13 revertants/plate. The Mutagenic activity [1, 14] was 358 ± 4 revertants/plate, the Mutagenic activity [1, 15] was 770 ± 7 revertants/plate and the Mutagenic activity ([1]; +S9, dose 23 µM (4.0 µg/plate)) was 1000 ± 20 revertants/plate. For the same molecule, the Mutagenic activity ([1]; +S9, dose 77–769 µM (14–135 µg/plate)) was greater than 1500 revertants/plate, the “Induction of revertant colonies compared with vehicle control” value [1] was “did not induce a significantly higher number of revertant colonies” and the “Mutagenic activity relative to MelQx in terms of revertants/plate” value ([1]; after microbial transformation of MelQx to MelQx-M1) was 3%–26%. For the same molecule, the Induction of revertants [1] was “induced a significant and concentration-dependent increase of the number of revertants”, the Mutagenic activity [1, 16] was 21 ± 1 revertants/plate and the Mutagenic activity [1, 17] was 21 ± 1 revertants/plate. For the same molecule, the Mutagenic activity [1, 18] was 21 ± 1 revertants/plate, the Mutagenic activity [1, 19] was 22 ± 2 revertants/plate and the Mutagenic activity [1, 20] was 31 ± 2 revertants/plate. For the same molecule, the Mutagenic activity ([1]; −S9, dose 23 µM (4.0 µg/plate)) was 32 ± 3 revertants/plate, the Mutagenic activity ([1]; −S9, dose 77–769 µM (14–135 µg/plate)) was 41–54 revertants/plate and the “Stability in the presence of S9” value [7] was “generation of small amounts of MelQx as a decomposition product”. The “Number of foci per plate” value [2, 21] was 1.1 ± 1.2, the “Number of foci per plate” value [2, 22] was 0.1 ± 0.3 and the “Number of foci per plate” value ([2]; 1 µM, 72 h exposure, n = 9–10) was 0.5 ± 0.7. For the same molecule, the “Number of foci per plate” value ([2]; 2 µM, 72 h exposure, n = 9–10) was 0.1 ± 0.3, the “Number of foci per plate” value ([2]; 3 µM, 72 h exposure, n = 9–10) was 0.1 ± 0.3 and the “Number of foci per plate” value ([2]; 4 µM, 72 h exposure, n = 9–10) was 0.2 ± 0.4. For the same molecule, the “Number of foci per plate” value ([2]; 5 µM, 72 h exposure, n = 9–10) was 0 ± 0, the “Number of foci per plate” value ([2]; 6 µM, 72 h exposure, n = 9–10) was 0.6 ± 0.8 and the “Number of foci per plate” value ([2]; 7 µM, 72 h exposure, n = 9–10) was 0.7 ± 1.5. For the same molecule, the “Number of foci per plate” value ([2]; 10 µM, 72 h exposure, n = 9–10) was 1.4 ± 2.2, the “Number of foci per plate” value ([2]; 50 µM, 72 h exposure, n = 9–10) was 0 ± 0 and the “Induction of foci / cell transformation” value [2] was “neither MelQx nor MelQx-M1 induced a significant amount of foci; also recorded: no detectable cell transformation”. It also gave an LOAEL [5] of 350 µM, an NOAEL [5] of 200 µM and a BMD5 [5] of 262.2 µM. The BMD10 [5] was 334.6 µM, the BMDU5 [5] was 334 µM and 333.7 µM and the BMDL10 [5] was 272.8 µM. For the same molecule, the BMDL5 [5] was 204 µM and 204.1 µM, the BMDU10 [5] was 366.1 µM and the “IC10 (95% CI)” value ([5]; 24 h exposure) was 316 (285–351) µM. It also gave an IC50 [5] of 617 µM.
In the case of `Cn1c(NO)nc2ncc(-c3ccccc3)cc21` [N-OH-PhIP, 2-hydroxyamino-1-methyl-6-phenylimidazo[4,5-b]pyridine], the Malignant transformation [8] is listed as “induced malignant transformation”.
For `Cn1c(N)nc2ncc(-c3ccccc3)cc21` [PhIP, 2-amino-1-methyl-6-phenylimidazo[4,5-b]pyridine], the Mutagenic activity (bacteria [6]) is listed as 1700 revertants/µg, the Malignant transformation [3] is listed as “all induced malignant transformation” and the Cell transformation [3] is listed as “none of the HCAs induced cell transformation”.
For `C[n+]1c2n(c3ncc(-c4ccccc4)cc31)CCC(O)N2.[Cl-]` (stereo not drawn) [PhIP-M1, 7-hydroxy-5-methyl-3-phenyl-6,7,8,9-tetrahydropyrido[3’,2’:4,5]imidazo[1,2-a]pyrimidin-5-ium chloride], the Cytotoxicity (rat intestinal tissues) is given as “not being cytotoxic”, the “Malignant transformation of BALB/c 3T3 cells” value (BALB/c 3T3 cells) is given as “did not induce malignant transformation; also recorded: does not induce cell transformation” and the Mutagenic activity (bacteria [6]) is given as 46 ± 2 revertants/µg. The Expected mutagenic activity (bacteria [9]) was 50 revertants/µg.
